Calls of active or inactive are those of the source.
Legend:
D(1A) dopamine receptor = D(1A) dopamine receptor (Homo sapiens, UniProt P21728); experiment: Displacement of [3H]SCH-23390 from human recombinant dopamine D1 receptor expressed in CHO cells; type: cell-based
Mus musculus [1] = experiment: Toxicity in Swiss albino mouse assessed as reduction in spontaneous locomotor activity at 7.5 mg/kg, ip dosed 60 mins before test; type: organism-based; conditions: in vivo, 1 h
Outline: (§1)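 Spontaneous locomotion: mice dosed i.p. 60 min before being placed individually in an actometer for 30 min. Distance travelled read at 6 and 30 min. Cages cleaned with 70% ethanol between animals. One-way ANOVA with Dunnett's; mean ± SEM of one experiment.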

Mus musculus [2] = experiment: Toxicity in Swiss albino mouse assessed as induction of impairment of motor coordination by measuring reduction in time spent on rota-rod at 60 mg/kg, ip dosed 60 mins before test by rotarod test; type: organism-based; conditions: in vivo, 1 h
Outline: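 Rotarod in male Swiss mice, i.p. dosing 60 min pre-test: impairment is inability to stay 1 min on a rod turning at 18 rpm, after 3 days of daily training. Mean ± SEM of 2 independent experiments; one-way ANOVA with Dunnett's.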

Mus musculus [3] = experiment: Toxicity in Swiss albino mouse assessed as reduction in spontaneous locomotor activity at 60 mg/kg, ip dosed 60 mins before test and measured after 6 mins; type: organism-based; conditions: in vivo, 0.1 h; outline: as §1
[4] = target: T1, 5-hydroxytryptamine receptor 1A (Rattus norvegicus, UniProt P19327); experiment: Displacement of [3H]-8-OH-DPAT from serotonin 5-HT1A receptor in Sprague-Dawley rat brain cortex homogenates incubated for 30 mins by liquid scintillation spectrometry
T1 sequence (P19327 whole entry): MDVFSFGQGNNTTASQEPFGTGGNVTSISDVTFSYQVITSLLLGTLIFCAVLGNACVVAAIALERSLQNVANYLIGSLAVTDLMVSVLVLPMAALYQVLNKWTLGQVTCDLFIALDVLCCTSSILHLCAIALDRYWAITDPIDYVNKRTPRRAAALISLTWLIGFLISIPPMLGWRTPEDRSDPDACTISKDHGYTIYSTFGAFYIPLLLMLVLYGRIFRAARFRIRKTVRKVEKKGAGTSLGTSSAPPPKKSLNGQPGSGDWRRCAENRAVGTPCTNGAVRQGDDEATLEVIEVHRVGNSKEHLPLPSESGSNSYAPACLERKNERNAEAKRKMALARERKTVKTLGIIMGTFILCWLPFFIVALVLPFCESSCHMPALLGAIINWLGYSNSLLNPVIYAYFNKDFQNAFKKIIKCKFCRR

Rattus norvegicus = experiment: In-vivo 5-HT1A receptor agonist activity in Wistar rat assessed as induction of lower lip retraction by measuring lower lip retraction score at 30 mg/kg, ip dosed 15 mins before test (reference value: 0.0 +/- 0.0)
[5] = target: T2, Adrenergic receptor alpha-2 (Rattus norvegicus, UniProt P22086+P19328+P22909); experiment: Displacement of [3H]RX 821002 from adrenergic alpha2 receptor in rat cerebral cortex
T2 sequence (P22086 whole entry): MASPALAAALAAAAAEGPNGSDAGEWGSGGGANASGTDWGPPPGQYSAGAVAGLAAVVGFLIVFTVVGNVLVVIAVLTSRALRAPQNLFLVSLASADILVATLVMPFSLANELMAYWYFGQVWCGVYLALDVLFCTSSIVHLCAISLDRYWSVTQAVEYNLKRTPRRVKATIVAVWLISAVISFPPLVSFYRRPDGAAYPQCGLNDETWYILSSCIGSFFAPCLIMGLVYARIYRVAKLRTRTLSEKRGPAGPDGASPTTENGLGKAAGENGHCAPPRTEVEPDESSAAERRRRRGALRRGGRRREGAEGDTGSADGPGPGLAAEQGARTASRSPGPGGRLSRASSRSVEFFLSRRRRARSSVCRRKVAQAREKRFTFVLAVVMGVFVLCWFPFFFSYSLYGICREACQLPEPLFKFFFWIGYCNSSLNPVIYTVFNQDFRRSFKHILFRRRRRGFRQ
T2 sequence (P19328 whole entry): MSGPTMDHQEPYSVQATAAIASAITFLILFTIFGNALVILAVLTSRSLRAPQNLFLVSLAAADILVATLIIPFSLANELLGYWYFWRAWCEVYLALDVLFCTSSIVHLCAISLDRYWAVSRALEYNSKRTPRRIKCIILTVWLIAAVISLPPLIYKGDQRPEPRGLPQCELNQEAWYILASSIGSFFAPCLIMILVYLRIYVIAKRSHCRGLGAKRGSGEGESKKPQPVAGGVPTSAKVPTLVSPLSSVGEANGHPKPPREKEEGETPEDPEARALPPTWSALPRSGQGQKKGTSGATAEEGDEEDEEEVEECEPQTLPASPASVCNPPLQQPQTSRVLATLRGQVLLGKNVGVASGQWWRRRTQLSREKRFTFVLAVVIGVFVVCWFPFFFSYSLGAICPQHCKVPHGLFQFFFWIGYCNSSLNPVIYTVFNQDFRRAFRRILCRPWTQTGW
T2 sequence (P22909 whole entry): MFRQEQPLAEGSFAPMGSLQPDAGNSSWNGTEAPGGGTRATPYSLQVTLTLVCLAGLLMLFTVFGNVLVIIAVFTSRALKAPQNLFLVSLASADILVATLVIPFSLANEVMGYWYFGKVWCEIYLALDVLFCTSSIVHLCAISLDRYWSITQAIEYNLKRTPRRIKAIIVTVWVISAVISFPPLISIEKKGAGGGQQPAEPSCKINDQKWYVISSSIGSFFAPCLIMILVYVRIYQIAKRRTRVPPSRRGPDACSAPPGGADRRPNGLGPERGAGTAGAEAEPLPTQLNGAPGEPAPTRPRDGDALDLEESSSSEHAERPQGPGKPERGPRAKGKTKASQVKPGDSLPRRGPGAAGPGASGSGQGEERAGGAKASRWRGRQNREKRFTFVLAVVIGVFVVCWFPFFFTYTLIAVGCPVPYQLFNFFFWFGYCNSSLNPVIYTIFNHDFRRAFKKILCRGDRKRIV

Mus musculus [6] = experiment: Induction of hypothermia in Swiss albino mouse assessed as reduction in body temperature at 30 mg/kg, ip measured after 30 mins post dose; type: functional, organism-based
Outline: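 Normothermic male Swiss mice; rectal thermistor readings over 180 min. Baseline is the mean of readings 60 and 30 min before dosing; readings at 30, 60, 90, 120 min post-injection; Δt = tf − ti. Test compounds i.p. (DMSO/methylcellulose); 8-OH-DPAT (5 mg/kg) and WAY 100635 (0.1 mg/kg) s.c. in water. Two-way ANOVA, Bonferroni.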

Mus musculus [7] = experiment: Toxicity in Swiss albino mouse assessed as reduction in spontaneous locomotor activity at 60 mg/kg, ip dosed 60 mins before test and measured after 30 mins; type: organism-based; conditions: in vivo, 0.5 h; outline: as §1
Mus musculus [8] = experiment: Toxicity in Swiss albino mouse assessed as effect on motor coordination at 3.75 to 15 mg/kg, ip dosed 60 mins before test by Chimney test; type: organism-based; conditions: in vivo, 1 h
Outline: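 Chimney test in male Swiss mice after i.p. dosing 60 min earlier: impairment defined as failure to climb backwards up a tube (3 cm inner diameter, 25 cm long) within 60 s. Animals pre-trained once daily for 3 days. One-way ANOVA with Dunnett's.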

Sequence of D(1A) dopamine receptor (P21728 whole entry): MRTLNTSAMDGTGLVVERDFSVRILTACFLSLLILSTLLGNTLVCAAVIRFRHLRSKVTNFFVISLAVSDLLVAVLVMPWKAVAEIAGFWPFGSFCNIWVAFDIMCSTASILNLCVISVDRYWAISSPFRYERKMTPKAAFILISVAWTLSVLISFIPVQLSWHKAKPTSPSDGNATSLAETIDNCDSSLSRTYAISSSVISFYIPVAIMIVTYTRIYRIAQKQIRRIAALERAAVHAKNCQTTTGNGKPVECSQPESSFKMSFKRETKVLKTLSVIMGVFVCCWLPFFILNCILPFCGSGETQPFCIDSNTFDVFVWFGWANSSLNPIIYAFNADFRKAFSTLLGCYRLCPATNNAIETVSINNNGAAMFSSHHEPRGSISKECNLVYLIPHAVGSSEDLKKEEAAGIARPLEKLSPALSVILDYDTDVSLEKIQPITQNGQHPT

Ki (D(1A) dopamine receptor): 610 nM | Ki [4]: 0.183 nM | Ki [5]: 4200 nM
Structure (SMILES): O=C(NCCN1CCN(c2ccc(Cl)c(Cl)c2)CC1)c1ccccn1
Activity (Mus musculus [1]): Non-Toxic | Activity (Mus musculus [2]): Toxic | Activity (Mus musculus [3]): Toxic | Activity_index (Rattus norvegicus): 0.1429 | Activity (Mus musculus [6]): Active | Activity (Mus musculus [7]): Toxic | Activity (Mus musculus [8]): Non-Toxic
